# Experimental data taken from ChEMBL document CHEMBL3860041, “Synthesis, biological evaluation and molecular modeling study of some new methoxylated 2-benzylthio-quinazoline-4(3H)-ones as nonclassical antifolates” (Bioorg Med Chem Lett, 2016).
# Columns and labels:
# Cancer cell lines [1] = experiment: Potency index, ratio of 5-fluorouracil GI50 to compound GI50 for human ovarian cancer cells; format: functional
# How it was run: (§1)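 GI50 for each cell line came from NCI panel testing over a 5-log dose range, with 5-fluorouracil tested alongside as the reference drug. The index relates the 5-fluorouracil GI50 to the compound GI50 within each tumour subpanel.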
# [2] = Growth inhibition of human A549 cells at 10 uM after 48 hrs by SRB assay relative to control; format: functional; settings: A549, 48 h, read-out: GI
# How it was run: (§2)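 NCI 60-cell-line panel, nine tumor subpanels; compounds tested at a single dose of 10 μM in the primary screen.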
# [3] = Growth inhibition of human prostate cancer cells after 48 hrs by SRB assay; format: functional; settings: Cancer cell lines
# How it was run: (§3)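 Follow-up NCI panel testing over a 5-log dose range for each cell line. GI50, TGI and LC50 were monitored, with 5-fluorouracil run as the positive control. Values are grouped by tumour subpanel.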
# [4] = Growth inhibition of human M14 cells at 10 uM after 48 hrs by SRB assay relative to control; format: functional; settings: M14, 48 h, read-out: GI; how it was run: as §2
# [5] = Growth inhibition of human MALME-3M cells at 10 uM after 48 hrs by SRB assay relative to control; format: functional; settings: read-out: GI; how it was run: as §2
# [6] = Growth inhibition of human 786-0 cells at 10 uM after 48 hrs by SRB assay relative to control; format: functional; settings: 786-0, 48 h, read-out: GI; how it was run: as §2
# [7] = Growth inhibition of human breast cancer cells after 48 hrs by SRB assay; format: functional; settings: Cancer cell lines; how it was run: as §3
# [8] = Growth inhibition of human PC3 cells at 10 uM after 48 hrs by SRB assay relative to control; format: functional; settings: PC-3, 48 h, read-out: GI; how it was run: as §2
# [9] = Growth inhibition of human Caki1 cells at 10 uM after 48 hrs by SRB assay relative to control; format: functional; settings: CAKI-1, 48 h, read-out: GI; how it was run: as §2
# [10] = Growth inhibition of human OVCAR4 cells at 10 uM after 48 hrs by SRB assay relative to control; format: functional; settings: OVCAR-4, 48 h, read-out: GI; how it was run: as §2
# [11] = Growth inhibition of human MCF7 cells at 10 uM after 48 hrs by SRB assay relative to control; format: functional; settings: MCF7, 48 h, read-out: GI; how it was run: as §2
# [12] = Growth inhibition of human RXF393 cells at 10 uM after 48 hrs by SRB assay relative to control; format: functional; settings: RXF 393, 48 h, read-out: GI; how it was run: as §2
# [13] = Growth inhibition of human IGROV1 cells at 10 uM after 48 hrs by SRB assay relative to control; format: functional; settings: IGROV-1, 48 h, read-out: GI; how it was run: as §2
# [14] = Growth inhibition of human LOXIMVI cells at 10 uM after 48 hrs by SRB assay relative to control; format: functional; settings: LOX IMVI, read-out: GI; how it was run: as §2
# Cancer cell lines [15] = experiment: Potency index, ratio of 5-fluorouracil GI50 to compound GI50 for human non-small cell lung cancer cells; format: functional; how it was run: as §1
# [16] = Growth inhibition of human SW620 cells at 10 uM after 48 hrs by SRB assay relative to control; format: functional; settings: SW-620, 48 h, read-out: GI
# How it was run: (§4)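 Primary screen across the full NCI 60 human tumour cell line panel, which covers nine tumour subpanels. A single dose of 10 μM was applied to each line, and growth was recorded for each cell line.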
# [17] = Growth inhibition of human SN12C cells at 10 uM after 48 hrs by SRB assay relative to control; format: functional; settings: read-out: GI; how it was run: as §4
# [18] = Growth inhibition of human T47D cells at 10 uM after 48 hrs by SRB assay relative to control; format: functional; settings: read-out: GI; how it was run: as §4
# [19] = Growth inhibition of human NCI-322M cells at 10 uM after 48 hrs by SRB assay relative to control; format: functional; settings: read-out: GI; how it was run: as §2
# Cancer cell lines [20] = experiment: Potency index, ratio of 5-fluorouracil GI50 to compound GI50 for human CNS cancer cells; format: functional; how it was run: as §1
# Cancer cell lines [21] = experiment: Potency index, ratio of 5-fluorouracil GI50 to compound GI50 for human renal cancer cells; format: functional; how it was run: as §1
# [22] = Growth inhibition of human KM12 cells at 10 uM after 48 hrs by SRB assay relative to control; format: functional; settings: KM12, 48 h, read-out: GI; how it was run: as §2
# Dihydrofolate reductase = target: T1, Dihydrofolate reductase (Bos taurus, UniProt P00376); experiment: Inhibition of bovine liver DHFR preincubated for 2 mins followed by addition of FH2 as substrate and NADPH
# T1 sequence (P00376 whole entry): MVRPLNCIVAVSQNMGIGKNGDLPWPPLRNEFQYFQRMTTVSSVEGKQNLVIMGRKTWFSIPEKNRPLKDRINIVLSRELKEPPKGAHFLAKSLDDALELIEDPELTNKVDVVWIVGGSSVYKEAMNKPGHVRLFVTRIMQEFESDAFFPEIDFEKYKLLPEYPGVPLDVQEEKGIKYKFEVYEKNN
# [23] = Growth inhibition of human UACC62 cells at 10 uM after 48 hrs by SRB assay relative to control; format: functional; settings: UACC-62, 48 h, read-out: GI; how it was run: as §4
# [24] = Growth inhibition of human SF539 cells at 10 uM after 48 hrs by SRB assay relative to control; format: functional; settings: SF-539, 48 h, read-out: GI; how it was run: as §2
# [25] = Growth inhibition of human HCC2998 cells at 10 uM after 48 hrs by SRB assay relative to control; format: functional; settings: HCC 2998, 48 h, read-out: GI; how it was run: as §2
# Melanoma cell = experiment: Potency index, ratio of 5-fluorouracil GI50 to compound GI50 for human melanoma cells; format: functional; how it was run: as §1
# [26] = Growth inhibition of human HT-29 cells at 10 uM after 48 hrs by SRB assay relative to control; format: functional; settings: HT-29, 48 h, read-out: GI; how it was run: as §2
# [27] = Growth inhibition of human SK-MEL-5 cells at 10 uM after 48 hrs by SRB assay relative to control; format: functional; settings: SK-MEL-5, 48 h, read-out: GI; how it was run: as §4
# [28] = Growth inhibition of human ACHN cells at 10 uM after 48 hrs by SRB assay relative to control; format: functional; settings: read-out: GI; how it was run: as §2
# [29] = Growth inhibition of human Hs 578T cells at 10 uM after 48 hrs by SRB assay relative to control; format: functional; settings: read-out: GI; how it was run: as §2
# [30] = Growth inhibition of human colon cancer cells after 48 hrs by SRB assay; format: functional; settings: Cancer cell lines; how it was run: as §3
# [31] = Growth inhibition of human SKOV3 cells at 10 uM after 48 hrs by SRB assay relative to control; format: functional; settings: SK-OV-3, 48 h, read-out: GI; how it was run: as §4
# [32] = Growth inhibition of human UO31 cells at 10 uM after 48 hrs by SRB assay relative to control; format: functional; settings: UO-31, 48 h, read-out: GI; how it was run: as §4
# [33] = Growth inhibition of human NCI/ADR-RES cells at 10 uM after 48 hrs by SRB assay relative to control; format: functional; settings: read-out: GI; how it was run: as §2
smiles,measurement,setting,value
COc1cc(CSc2nc3ccc(Cl)cc3c(=O)n2Cc2ccccc2)cc(OC)c1OC,RatioGI50,Cancer cell lines [1],2 - 10
same,inhibition of growth at 10 µM,[2],57.8%
same,GI50,[3],4 µM
same,LC50 (concentration killing 50% of cells),[3],> 100 µM
same,TGI,[3],> 100 µM
same,inhibition of growth at 10 µM,[4],64.7%
same,inhibition of growth at 10 µM,[5],61.2%
same,inhibition of growth at 10 µM,[6],56.6%
same,GI50,[7],3.3 µM
same,LC50,[7],> 100 µM
same,TGI,[7],59.1 µM
same,inhibition of growth at 10 µM,[8],44.9%
same,inhibition of growth at 10 µM,[9],73.3%
same,inhibition of growth at 10 µM,[10],48%
same,inhibition of growth at 10 µM,[11],85.7%
same,inhibition of growth at 10 µM,[12],86.9%
same,inhibition of growth at 10 µM,[13],64.7%
same,inhibition of growth at 10 µM,[14],60.7%
same,RatioGI50,Cancer cell lines [15],2 - 10
same,inhibition of growth at 10 µM,[16],71.4%
same,inhibition of growth at 10 µM,[17],61.5%
same,inhibition of growth at 10 µM,[18],66.1%
same,inhibition of growth at 10 µM,[19],52.5%
same,RatioGI50,Cancer cell lines [20],2 - 10
same,RatioGI50,Cancer cell lines [21],2 - 10
same,inhibition of growth at 10 µM,[22],76.4%
same,IC50,Dihydrofolate reductase,4 µM
same,inhibition of growth at 10 µM,[23],84.8%
same,inhibition of growth at 10 µM,[24],94.2%
same,inhibition of growth at 10 µM,[25],50%
same,RatioGI50,Melanoma cell,2 - 10
same,inhibition of growth at 10 µM,[26],88.3%
same,inhibition of growth at 10 µM,[27],74.4%
same,inhibition of growth at 10 µM,[28],59.7%
same,inhibition of growth at 10 µM,[29],69.5%
same,GI50,[30],3.1 µM
same,LC50,[30],87.5 µM
same,TGI,[30],86.3 µM
same,inhibition of growth at 10 µM,[31],75.7%
same,inhibition of growth at 10 µM,[32],72.9%
same,inhibition of growth at 10 µM,[33],86.1%
COc1ccc(-n2c(SCc3cc(OC)c(OC)c(OC)c3)nc3ccc(C)cc3c2=O)c(OC)c1,RatioGI50,Cancer cell lines [1],2 - 10
same,inhibition of growth at 10 µM,[2],81.1%
same,GI50,[3],3.7 µM
same,LC50 (concentration killing 50% of cells),[3],> 100 µM
same,TGI,[3],> 100 µM
same,inhibition of growth at 10 µM,[4],88.8%
same,inhibition of growth at 10 µM,[5],74.5%
same,inhibition of growth at 10 µM,[6],70.4%
same,GI50,[7],4.1 µM
same,LC50,[7],> 100 µM
same,TGI,[7],84.9 µM
same,inhibition of growth at 10 µM,[8],91.3%
same,inhibition of growth at 10 µM,[9],86.7%
same,inhibition of growth at 10 µM,[10],42.6%
same,inhibition of growth at 10 µM,[11],84.6%
same,inhibition of growth at 10 µM,[12],80.4%
same,inhibition of growth at 10 µM,[13],64.3%
same,inhibition of growth at 10 µM,[14],68.4%
same,RatioGI50,Cancer cell lines [15],2 - 10
same,inhibition of growth at 10 µM,[16],27.9%
same,inhibition of growth at 10 µM,[17],54.8%
same,inhibition of growth at 10 µM,[18],66.9%
same,inhibition of growth at 10 µM,[19],72%
same,RatioGI50,Cancer cell lines [20],2 - 10
same,RatioGI50,Cancer cell lines [21],2 - 10
same,inhibition of growth at 10 µM,[22],81.9%
same,IC50,Dihydrofolate reductase,3 µM
same,inhibition of growth at 10 µM,[23],75.6%
same,inhibition of growth at 10 µM,[24],80%
same,inhibition of growth at 10 µM,[25],54.5%
same,RatioGI50,Melanoma cell,2 - 10
same,inhibition of growth at 10 µM,[26],88.8%
same,inhibition of growth at 10 µM,[27],82.4%
same,inhibition of growth at 10 µM,[28],55.1%
same,inhibition of growth at 10 µM,[29],93.3%
same,GI50,[30],4.4 µM
same,LC50,[30],> 100 µM
same,TGI,[30],87.4 µM
same,inhibition of growth at 10 µM,[31],54.7%
same,inhibition of growth at 10 µM,[32],81.8%
same,inhibition of growth at 10 µM,[33],98.6%
